In ChEMBL document CHEMBL1133105, “Antimalarial, antitrypanosomal, and antileishmanial activities and cytotoxicity of bis(9-amino-6-chloro-2-methoxyacridines): influence of the linker” (J Med Chem, 2000):

How the values were obtained:
[1] = tested on: Trypanosoma cruzi; assay: (§1) In Vitro evaluation for the percentage of activity towards Trypanosoma cruzi at 6.25 uM Concentration; Toxic upon mouse primary peritoneal macrophages; type: functional, organism-based
Procedure, shortened: (§2)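 Mouse peritoneal macrophages, 30 000/well, infected after 24 h with about 100 000 T. cruzi trypomastigotes per well plus 2-fold drug dilutions (12.5–1.56 µM). Incubated 4 days at 37 °C, 5% CO2. Methanol-fixed, Giemsa-stained and scored microscopically as % reduction of total parasite load (free trypomastigotes plus intracellular amastigotes) versus untreated controls.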

[2] = tested on: MRC5; assay: Cytotoxicity on MRC-5 cells at 25 uM; type: functional; conditions: Homo sapiens
Procedure, shortened: (§3)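 MRC-5 human diploid embryonic lung cells seeded at 5 000/well, washed after 24 h, then given 2-fold drug dilutions (25, 12.5, 6.25, 3.13 µM) in RPMI + 5% FCS, final DMSO below 0.5%. Incubated 7 days at 37 °C, 5% CO2. MTT colorimetric read-out, scored as % reduction of absorbance at 540 nm versus untreated controls.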

[3] = tested on: Trypanosoma brucei; assay: Percentage of activity against Trypanosoma brucei at 6.25 uM; type: functional
Procedure, shortened: (§4)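 Bloodstream-form T. brucei in HMI-9 medium, 10 000 parasites/well, exposed to 12.5, 6.25, 3.13 and 1.56 µM drug for 4 days. Read-out is % inhibition of parasite multiplication. Macrophage toxicity judged on mouse primary peritoneal macrophages.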

[4] = tested on: Plasmodium falciparum; assay: Parasite growth inhibition against Plasmodium falciparum W2; type: functional, organism-based
Procedure, shortened: (§5)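 Asynchronous cultures of each strain on human erythrocytes (0.5% parasitemia, 1% final hematocrit) were exposed to serially diluted drug for 24 h at 37 °C. Then 0.5 µCi [3H]hypoxanthine per well was added for 24 h. Incorporation was compared with a drug-free control on the same plate. IC50 was taken from the concentration-response curve as the mean of several independent experiments. DMSO was at most 0.1%.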

[5] = tested on: MRC5; assay: Cytotoxicity on MRC-5 cells at 3.13 uM; type: functional; conditions: Homo sapiens; procedure, shortened: as §3
[6] = tested on: Plasmodium falciparum; assay: Growth inhibition of chloroquine-sensitive Plasmodium falciparum 3D7
[7] = tested on: MRC5; assay: Cytotoxicity on MRC-5 cells at 6.25 uM; type: functional; conditions: Homo sapiens; procedure, shortened: as §3
[8] = tested on: Trypanosoma cruzi; assay: Percentage of activity against Trypanosoma cruzi at 3.13 uM; type: functional; procedure, shortened: as §2
[9] = tested on: Plasmodium falciparum; assay: In vitro sensitivity for Plasmodium falciparum FcB1R; type: functional, organism-based
Procedure, shortened: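 Asynchronous P. falciparum cultures in human erythrocytes (0.5% parasitemia, 1% haematocrit) exposed to serially diluted drug for 24 h at 37 °C. [3H]hypoxanthine (0.5 µCi/well) then added for a further 24 h. Uptake compared with drug-free controls on the same plate. IC50 taken from the concentration–response curve, averaged over independent experiments. DMSO ≤0.1%.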

[10] = tested on: Trypanosoma brucei; assay: Percentage of activity against Trypanosoma brucei at 3.13 uM; type: functional; procedure, shortened: as §4
[11] = tested on: Leishmania infantum; assay: Percentage of activity against Leishmania infantum at 3.13 uM; type: functional
Procedure, shortened: (§6)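 Starch-stimulated mouse peritoneal macrophages, 30 000/well, infected after 24 h with spleen-derived L. infantum amastigotes (10:1) together with 2-fold drug dilutions (12.5–1.56 µM). Incubated 7 days at 37 °C, 5% CO2. Wright-stained slides scored microscopically as % reduction of total parasite load or of infected macrophages. Uninfected treated cultures judged microscopically for macrophage toxicity.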

[12] = tested on: Plasmodium falciparum; assay: Parasite growth inhibition against Plasmodium falciparum F32A; type: functional, organism-based; procedure, shortened: as §5
[13] = tested on: Plasmodium falciparum; assay: Parasite growth inhibition against Plasmodium falciparum FCM29; type: functional, organism-based; procedure, shortened: as §5
[14] = tested on: Plasmodium falciparum; assay: Growth inhibition against chloroquine-resistant Plasmodium falciparum K1; type: functional, organism-based; procedure, shortened: as §5
[15] = tested on: MRC5; assay: Cytotoxicity on MRC-5 cells at 12.5 uM; type: functional; conditions: Homo sapiens; procedure, shortened: as §3
[16] = tested on: Trypanosoma cruzi; assay: Percentage of activity against Trypanosoma cruzi at 12.5 uM; Toxic upon mouse primary peritoneal macrophages; type: functional, organism-based; procedure, shortened: as §2
[17] = tested on: Leishmania infantum; assay: Percentage of activity against Leishmania infantum at 1.56 uM; type: functional; procedure, shortened: as §6
[18] = tested on: Plasmodium falciparum; assay: Parasite growth inhibition against Plasmodium falciparum FCR3; type: functional, organism-based; procedure, shortened: as §5
[19] = tested on: Leishmania infantum; assay: Percentage of activity against Leishmania infantum at 12.5 uM Concentration; Toxic upon mouse primary peritoneal macrophages; type: functional, organism-based; procedure, shortened: as §6
[20] = tested on: Plasmodium falciparum; assay: Parasite growth inhibition against Plasmodium falciparum GP1; type: functional, organism-based; procedure, shortened: as §5
[21] = tested on: Trypanosoma brucei; assay: Percentage of activity against Trypanosoma brucei at 1.56 uM; type: functional; procedure, shortened: as §4
[22] = tested on: Trypanosoma cruzi; assay: Percentage of activity against Trypanosoma cruzi at 1.56 uM; type: functional; procedure, shortened: as §2
[23] = tested on: Leishmania infantum; assay: Percentage of activity against Leishmania infantum at 6.25 uM; Toxic upon mouse primary peritoneal macrophages; type: functional, organism-based; procedure, shortened: as §6
[24] = tested on: Trypanosoma brucei; assay: In Vitro inhibition concentration against Trypomastigote form of Trypanosoma brucei; type: functional, organism-based
Procedure, shortened: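 Bloodstream-form trypomastigotes were grown in HMI-9 medium. 10 000 parasites per well were incubated with drug at 12.5, 6.25, 3.13 and 1.56 µM for 4 days, and parasite multiplication was assessed.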

[25] = tested on: MRC5; assay: In Vitro cytotoxicity on MRC-5 cells; type: functional; conditions: Homo sapiens; procedure, shortened: as §3
[26] = tested on: Trypanosoma cruzi; assay: In Vitro evaluation for the percentage of activity towards Trypanosoma cruzi at 1.56 uM Concentration; Toxic upon mouse primary peritoneal macrophages; type: functional; procedure, shortened: as §2
[27] = tested on: Trypanosoma cruzi; assay: as §1; type: ADME, organism-based; procedure, shortened: as §2
[28] = tested on: Leishmania infantum; assay: (§7) In Vitro evaluation for the percentage of activity towards Leishmania infantum at 3.13 uM Concentration; Toxic upon mouse primary peritoneal macrophages; type: organism-based; procedure, shortened: as §6
[29] = tested on: Trypanosoma brucei; assay: Percentage of activity against Trypanosoma brucei at 12.5 uM; type: functional; procedure, shortened: as §4
[30] = tested on: Trypanosoma cruzi; assay: In Vitro evaluation for the percentage of activity towards Trypanosoma cruzi at 12.5 uM Concentration; Toxic upon mouse primary peritoneal macrophages; type: organism-based; procedure, shortened: as §2
[31] = tested on: Leishmania infantum; assay: (§8) In Vitro evaluation for the percentage of activity towards Leishmania infantum at 1.56 uM Concentration; Toxic upon mouse primary peritoneal macrophages; type: organism-based; procedure, shortened: as §6
[32] = tested on: Leishmania infantum; assay: In Vitro evaluation for the percentage of activity towards Leishmania infantum 6.25 uM Concentration; Toxic upon mouse primary peritoneal macrophages; type: organism-based; procedure, shortened: as §6
[33] = tested on: Leishmania infantum; assay: In Vitro evaluation for the percentage of activity towards Leishmania infantum at 12.5 uM Concentration; Toxic upon mouse primary peritoneal macrophages; type: organism-based; procedure, shortened: as §6
[34] = tested on: Trypanosoma cruzi; assay: (§9) In Vitro evaluation for the percentage of activity towards Trypanosoma cruzi at 3.13 uM Concentration; Toxic upon mouse primary peritoneal macrophages; type: ADME, organism-based; procedure, shortened: as §2
[35] = tested on: Leishmania infantum; assay: In Vitro inhibition concentration against Amastigote form of Leishmania infantum
[36] = tested on: Trypanosoma cruzi; assay: as §9; type: functional, organism-based; procedure, shortened: as §2
[37] = tested on: Leishmania infantum; assay: as §8; type: functional, organism-based; procedure, shortened: as §6
[38] = tested on: Leishmania infantum; assay: as §7; type: functional, organism-based; procedure, shortened: as §6
[39] = tested on: Trypanosoma brucei; assay: In Vitro evaluation for the percentage of activity towards Trypanosoma brucei at 3.13 uM Concentration; type: functional; procedure, shortened: as §4

Row | IC50 [9] [nM] | SMILES | Cytotoxicity [1] | cytotoxicity at 25 µM [2] [%] | Inhibition of parasite multiplication [3] [%] | cytotoxicity at 3.13 µM [5] [%] | cytotoxicity at 6.25 µM [7] [%] | Parasite growth inhibition [10] [%] | cytotoxicity at 12.5 µM [15] [%] | Cytotoxicity [16] | Cytotoxicity [19] | Percent inhibition of parasite multiplication [21] [%] | Parasite load reduction [22] [%] | Cytotoxicity [23] | CC50 [25] [nM] | other results
1 | – | Nc1nc(N)nc(Nc2ccc([As]3SCC(CO)S3)cc2)n1 (stereo not given) [MELARSOPROL] | – | – | – | – | – | – | – | – | – | – | – | – | 12500 | IC50 [24]: 200 nM
2 | 40 | COc1ccc2nc3cc(Cl)ccc3c(NCCCN(CCCNc3c4ccc(Cl)cc4nc4ccc(OC)cc34)C(=O)CCC(N)=O)c2c1 | – | 100 | 100 | 100 | 100 | 100 | 100 | – | – | 100 | – | – | – | Cytotoxicity [26]: 95%; Cytotoxicity [27]: Toxic; Cytotoxicity [28]: Toxic; Inhibition of parasite multiplication [29]: 100%; Cytotoxicity [30]: Toxic; Cytotoxicity [31]: Toxic; Cytotoxicity [32]: Toxic; Cytotoxicity [33]: Toxic; Cytotoxicity [34]: Toxic
3 | – | C[C@@H]1[C@H](O)[C@@H](C)/C=C/C=C/C=C/C=C/C=C/C=C/C=C/[C@H](O[C@@H]2O[C@H](C)[C@@H](O)[C@H](N)[C@@H]2O)C[C@@H]2O[C@](O)(C[C@@H](O)C[C@@H](O)[C@H](O)CC[C@@H](O)C[C@@H](O)CC(=O)O[C@H]1C)C[C@H](O)[C@H]2C(=O)O [AMPHOTERICIN B] | – | – | – | – | – | – | – | – | – | – | – | – | 25000 | IC50 [35]: 50 nM
4 | 39 | COc1ccc2nc3cc(Cl)ccc3c(NCCCN(CCCNc3c4ccc(Cl)cc4nc4ccc(OC)cc34)C(=O)CCN(C)C)c2c1 | Toxic | 54 | 100 | 30 | 39 | – | 40 | Toxic | Toxic | 100 | 40 | Toxic | – | Cytotoxicity [36]: Toxic; Cytotoxicity [37]: Toxic; Cytotoxicity [38]: Toxic; Cytotoxicity [39]: 100%

Row | SMILES | IC50 [9] [nM] | Cytotoxicity [1] | cytotoxicity at 25 µM [2] [%] | Inhibition of parasite multiplication [3] [%] | cytotoxicity at 3.13 µM [5] [%] | cytotoxicity at 6.25 µM [7] [%] | Parasite growth inhibition [10] [%] | cytotoxicity at 12.5 µM [15] [%] | Cytotoxicity [16] | Cytotoxicity [19] | Percent inhibition of parasite multiplication [21] [%] | Parasite load reduction [22] [%] | Cytotoxicity [23] | CC50 [25] [nM] | other results
5 | COc1ccc2nc3cc(Cl)ccc3c(NCCCN(CCCNc3c4ccc(Cl)cc4nc4ccc(OC)cc34)C(=O)C(CC(C)C)NC(=O)OC(C)(C)C)c2c1 (stereo not given) | 27 | Toxic | 55 | 100 | 42 | 47 | 100 | 49 | Toxic | Toxic | 100 | 40 | Toxic | – | IC50 [4]: 15 nM; IC50 [6]: 48 nM; Reduction of T. cruzi parasite load [8]: 80%; Percent antileishmanial activity (reduction of parasite load) [11]: 95%; IC50 [12]: 52 nM; IC50 [13]: 13 nM; IC50 [14]: 14 nM; Antileishmanial activity (% reduction of parasite load) [17]: 90%; IC50 [18]: 17 nM; IC50 [20]: 63 nM
